From ChEMBL document CHEMBL1127627, “Synthesis and antitumor activity of a new class of pyrazolo[4,3-e]pyrrolo[1,2-a][1,4]diazepinone analogues of pyrrolo[1,4][2,1-c]benzodiazepines” (J Med Chem, 1994) come the findings set out here.

Each structure is given as a SMILES string. pIC50: −log10 of the molar value. Several values for one entry are separate records, joined by “and”; a condition that tells them apart may be missing. Equal entries are not always repeated.

For assay [1], the system named is LoVo. The assay can be described thus: Tested in vitro for inhibition after 144 hr against human colon carcinoma LoVo/DX cell line resistant to Doxorubicin (DX). Format: functional, cell-based. A digest of the protocol:
(§1)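 LoVo human colon carcinoma cells and their doxorubicin-resistant LoVo/DX subline were used in growth-inhibition studies. IC50 is the concentration inhibiting growth by 50% after 144 h exposure to compound, reported as the mean of repeated experiments ± standard deviation.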

In assay [2] the test system is L1210. The assay can be described thus: Tested in vitro for inhibition after 48 hr exposure against murine leukemia cell line L1210 by experiment 1. Type of assay: functional, cell-based. Particulars: Mus musculus, L1210, 48 h. A digest of the protocol: (§2)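 L1210 murine leukemia cells and their melphalan-resistant L1210/L-PAM subline were used in growth-inhibition studies. IC50 is the concentration inhibiting growth by 50% after 48 h exposure, given as the mean of repeated experiments ± standard deviation.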

Assay [3] has as its system L1210. The assay can be described thus: Tested in vitro for inhibition after 48 hr exposure against murine leukemia cell line L1210 by experiment 2. Format: functional, cell-based. Particulars: Mus musculus, L1210, 48 h. Summed up: as §2
Assay [4] deals with L1210. The assay can be described thus: Tested in vitro for inhibition after 48 hr exposure against murine leukemia cell line L1210/L-PAM resistant to melphalan (L-PAM) by experiment 1. Format: functional, cell-based. Particulars: Mus musculus, L1210, 48 h. Summed up: as §2
The test system of assay [5] is LoVo. The assay can be described thus: Tested in vitro for inhibition after 144 hr exposure against human colon carcinoma LoVo cell line. Type of assay: functional, cell-based. A digest of the protocol:
as §1

A short description of assay [6]: Resistance index as the ratio of IC50 against LoVo/Dx to that of LoVo. Type of assay: functional. A digest of the protocol: (§3)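 Resistance index taken as IC50 in doxorubicin-resistant LoVo/DX human colon carcinoma cells over IC50 in parental LoVo cells. Each IC50 is the concentration giving 50% growth inhibition after 144 h exposure.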
For assay [7], the system named is L1210. The assay can be described thus: Tested in vitro for inhibition after 48 hr exposure against murine leukemia cell line L1210/L-PAM resistant to melphalan (L-PAM) by experiment 2. Particulars: Mus musculus, L1210, 48 h. Type of assay: functional, cell-based. Summed up:
as §2

For assay [8], the system named is L1210. The assay can be described thus: Tested in vitro for inhibition after 48 hr exposure against murine leukemia cell line L1210. Format: functional, cell-based. Particulars: Mus musculus, L1210, 48 h. A digest of the protocol:
as §2

The nature of assay [9]: Resistance index as the ratio of IC50 against LoVo/Dx to that of LoVo. Type of assay: functional. Summed up:
as §3

The nature of assay [10]: Resistance index as the ratio of IC50 against L1210/L-PAM to that of L1210 cell lines. Type of assay: functional. A digest of the protocol:
(§4)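 Resistance index computed as IC50 in melphalan-resistant L1210/L-PAM murine leukemia cells divided by IC50 in parental L1210 cells. Each IC50 is the concentration inhibiting growth by 50% after 48 h exposure, from growth-inhibition studies.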

Assay [11] relates to L1210. The assay can be described thus: Tested in vitro for inhibition after 48 hr exposure against murine leukemia cell line L1210/L-PAM resistant to melphalan (L-PAM). Type of assay: functional, cell-based. Conditions: Mus musculus, L1210, 48 h. Summed up:
as §2

The nature of assay [12]: Resistance index as the ratio of IC50 against L1210/L-PAM to that of L1210 cell lines. Type of assay: functional.
Assay [13] concerns L1210. The assay can be described thus: tested in vitro for inhibition after 48 hr exposure against murine leukemia cell line L1210/L-PAM resistant to melphalan (L-PAM by experiment 1. Format: functional, cell-based. Conditions: Mus musculus, L1210, 48 h. Summed up:
as §2

Assay [14] relates to L1210. The assay can be described thus: tested in vitro for inhibition after 48 hr exposure against murine leukemia cell line L1210/L-PAM resistant to melphalan (L-PAM by experiment 2. Type of assay: functional, cell-based. Conditions: Mus musculus, L1210, 48 h. Summed up: as §2
Assay [15] concerns L1210. The assay can be described thus: Tested in vitro for inhibition after 48 hr exposure against murine leukemia cell line L1210/L-PAM resistant to melphalan (L-PAM)by experiment 2. Type of assay: functional, cell-based. Particulars: Mus musculus, L1210, 48 h. Summed up:
as §2

Assay [16] concerns L1210. The assay can be described thus: Tested in vitro for inhibition after 48 hr exposure against murine leukemia cell line L1210/L-PAM resistant to melphalan (L-PAM)by experiment 1. Particulars: Mus musculus, L1210, 48 h. Format: functional, cell-based. Summed up: as §2
Assay [17] relates to L1210. The assay can be described thus: Tested in vitro for inhibition after 48 hr exposure against murine leukemia cell line L1210/L-PAM resistant to melphalan (L-PAM) by experiment 1. Type of assay: functional, cell-based. Conditions: Mus musculus, L1210, 48 h. Summed up:
as §2

Assay [18] has as its system L1210. The assay can be described thus: Tested in vitro for inhibition after 48 hr exposure against murine leukemia cell line L1210/L-PAM resistant to melphalan (L-PAM) by experiment 2. Format: functional, cell-based. Particulars: Mus musculus, L1210, 48 h. Summed up:
as §2

Assay [19] can be described thus: Resistance index as the ratio of IC50 against L1210/L-PAM to that of L1210 cell lines in experiment 2. Type of assay: functional. Summed up:
as §4

Assay [20] can be described thus: Resistance index as the ratio of IC50 against LoVo/Dx to that of LoVo in experiment 1. Type of assay: functional. Summed up:
as §3

`Cc1ccc(Cn2nc3c(c2C)N=C[C@@H]2CCCN2C3=O)cc1C`: the negative-log IC50 (pIC50) (in general, the IC50 on a negative log10 scale, so that one unit is a factor of ten) with LoVo [1] was 5.22; with L1210 [2] it was 5.40; in the assay with L1210 [3] it was 5.30; in the assay with L1210 [4], 5.10; with LoVo [5] it was 4.40; in the assay on L1210 [7] it was 5.40. The RI in [6] is 0.2.
As to `Cc1nn(Cc2ccccc2)c2c1N=C[C@@H]1CCCN1C2=O`, the pIC50 is 4.70 with L1210 [8], 4.42 in the assay on LoVo [1] and 4.34 with LoVo [5]. Further, the RI in assay [9] was 0.8.
As for `COC(=O)c1nn(C)c2c1N=C[C@@H]1CCCN1C2=O`, the negative-log IC50 (pIC50) was 4.57 in the assay on L1210 [8], 4.22 in the assay on LoVo [1] and 4.27 in the assay on LoVo [5]. Besides, the RI in [9] stood at 1.12.
As to `Cc1c2c(nn1Cc1ccc(Cl)cc1)C(=O)N1CCC[C@H]1C=N2`, the negative logarithm of the IC50 (pIC50) is 4.96 with LoVo [1]; 6.30 in the assay on L1210 [2]; 6.10 with L1210 [3]; 6.80 in the assay with L1210 [4]; 4.43 with LoVo [5]; 6.57 in the assay with L1210 [7]. The RI is 2.8 and 3.1 in [10]; 0.3 in [6].
`C/C=C1/CC2C(OC)Nc3cc(OC)c(OC)cc3C(=O)N2C1` (stereo not drawn): the pIC50 is 7.92 in the assay on L1210 [8], 8.40 in the assay on LoVo [1], 7.82 in the assay on L1210 [11] and 8.05 in the assay with LoVo [5]. Besides, the RI in [12] was 1.4; in [9], 0.5.
For `COC(=O)c1c2c(nn1C)C(=O)N1CCC[C@H]1C=N2`, the pIC50 with L1210 [13] was 4.16; in the assay with L1210 [14], 4.21; with LoVo [1] it was under 3.79; with L1210 [2], 4.51; in the assay on L1210 [3], 4.39; in the assay on LoVo [5] it was under 3.79. The RI in assay [10] was 2.2 and 1.5.
`COc1cc2c(cc1O)N=C[C@@H]1CCCN1C2=O` had a pIC50 in the assay on L1210 [8] of 6.42.
Regarding `CCn1nc(C)c2c1C(=O)N1CCC[C@H]1C=N2`, the negative-log IC50 (pIC50) in the assay on LoVo [1] was under 3.67; in the assay with L1210 [2], 4.40; in the assay with L1210 [3], 4.16; in the assay on L1210 [4] it was 4.00; in the assay with LoVo [5], under 3.67; in the assay with L1210 [7], 3.90. In [10], the RI came to 2.5.
For the compound `COc1cccc2c1C(=O)c1c(O)c3c(c(O)c1C2=O)C[C@@](O)(C(=O)CO)C[C@@H]3O[C@H]1C[C@H](N)[C@H](O)[C@H](C)O1` [DOXORUBICIN], the pIC50 in the assay on L1210 [8] is 7.30; in the assay on LoVo [1], 5.12; with L1210 [11] it was 7.22; with LoVo [5], 7.24. Moreover, the RI in [9] stood at 133.
As for `COc1ccc(Cn2nc3c(c2C)N=C[C@@H]2CCCN2C3=O)cc1`, the pIC50 in the assay on LoVo [1] was 4.49; with L1210 [2], 4.72; with L1210 [3] it was 4.96; with L1210 [15] it was 5.22; in the assay with LoVo [5] it was 4.32; with L1210 [16] it was 5.52. The RI in assay [6] is 0.7.
In the case of `CC(C)c1c2c(nn1Cc1ccccc1)C(=O)N1CCC[C@H]1C=N2`, the pIC50 in the assay with L1210 [8] is 4.92; in the assay with LoVo [1], 5.10; with L1210 [11], 4.96; in the assay on LoVo [5], 4.52. Also, the RI in [12] came out at 0.97; in assay [9], 0.2.
On to `Cc1nn(C)c2c1N=C[C@@H]1CCCN1C2=O`, for which the negative logarithm of the IC50 (pIC50) with L1210 [8] was 4.66; with LoVo [1], 4.41; with LoVo [5], 4.38. The RI in [9] stood at 0.9.
Regarding `Cc1c2c(nn1Cc1ccccc1)C(=O)N1CCC[C@H]1C=N2`, the pIC50 in the assay on L1210 [8] was 5.52; with LoVo [1] it was 4.60; with LoVo [5], 4.27. Besides, in [9], the RI stood at 0.5.
`CCn1nc2c(c1C)N=C[C@@H]1CCCN1C2=O`: the pIC50 in the assay on LoVo [1] was 5.22; in the assay with L1210 [2], 5.15; in the assay with L1210 [3], 5.22; in the assay on L1210 [17], 5.22; with L1210 [18], 4.89; with LoVo [5] it was 4.82. Moreover, the RI in [19] is 0.9 and 2; in [20] it was 0.4.
For the compound `Cc1c2c(nn1C)C(=O)N1CCC[C@H]1C=N2`, the negative-log IC50 (pIC50) with L1210 [8] was 5.10; in the assay with LoVo [1], 4.49; with LoVo [5], 4.57. For the same compound, in assay [9], the RI amounted to 1.2.
On to `N[C@@H](Cc1ccc(N(CCCl)CCCl)cc1)C(=O)O`, for which the negative logarithm of the IC50 (pIC50) in the assay with L1210 [8] was 4.81; with LoVo [1], 5.31; with L1210 [11] it was 4.33; in the assay with LoVo [5], 5.39. Further, the results for the RI in [12] and in assay [9] were 3.1 and 1.18, respectively.
